Furin inh – human furin inhibition. P09958. purified furin, fluorogenic substrate cleavage. inhibition, % at 20 µM or 30 µM. 220,000 compounds, 0.061% hits; in the data active means inhibition above about 25%
Arbovirus anti – arbovirus infection inhibition; arbovirus infection cell-based antiviral screen; inhibition, % at 10 µM; 200,000 compounds, 0.37% hits; in the data active means inhibition above about 30%
ABCB1 block – human ABCB1 inhibition, ABCG2 as counter-screen; P08183; CCRF-Adr cells, JC-1 efflux, flow cytometry; inhibition, % at 6.6 µM; 190,000 compounds, 0.067% hits; AID 1326; in the data active means inhibition above about 40%;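 further: 0% = vehicle and 100% = reference inhibitor; higher value means more JC-1 retained so stronger ABCB1 efflux block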
ABCG2 inh – blocks JC-1 efflux by human ABCG2 transporter; inhibition, % at 6.6 µM; AID 1325; 190,000 compounds, 0.1% hits; Q9UNQ0; IgMXP3 cells, flow cytometry;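 active means inhibition above 80%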;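 further: 0% = DMSO and 100% = nicardipine control wells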
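Test system: ABCG2 IgMXP3 and barcoded ABCB1 CCRF-Adr cell mix; Schedule: cells with compound and JC-1, 10 min at 25 °C, rotating, no wash; Technique: flow cytometry of retained JC-1 fluorescence; Measure: % inhibition of efflux relative to nicardipine and DMSO; Controls: nicardipine high and DMSO low controls.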
HSV augment – increases HSV replication in cells | maximum fold increase | 220,000 compounds, 0.005% hits | AID 1956 | HSV replication augmentation in cells, fold increase; in the data active means maximum fold increase above about 1.5; tested in PC3 cells
p47phox inh – blocks human p47phox regulatory protein of NADPH oxidases; p47phox/p22phox peptide binding, fluorescence polarization, 2 h; inhibition, % at 24.7 µM; 220,000 compounds, 0.53% hits; AID 1274; P14598;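 active means inhibition above about 30%, limit read from the data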;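 further: 0% = p47phox with labelled peptide and 100% = labelled peptide alone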
* marks the source's active call; other numbers are inactive results; i = inactive; ? = inconclusive; . = no result given. The list is not random: actives were taken first. Their share in the collection is about 0.95%.

SMILES | Furin inh | Arbovirus anti | ABCB1 block | ABCG2 inh | HSV augment | p47phox inh
Nc1ccc(N)c(C(=O)O)c1 | . | . | . | . | . | 41*
CC1CCCCN1C(=O)C12CCC(C)(/C(=N/O)C1)C2(C)C (stereo not drawn) | -14 | -2 | 0 | 0 | i | 37*
CCCCNS(=O)(=O)c1ccc(NC(=O)c2c(-c3ccccc3Cl)noc2C)cc1 | -9 | -18 | 0 | 0 | i | -49
Cc1ccc(C(=O)O/N=C2\CCSc3ccc(C)cc32)cc1 | -7 | -4 | 1 | 24 | i | -13
Cc1ccc(Cn2nc(C)c(NC(=O)c3nn(C)cc3Cl)c2C)cc1 | 25* | 2 | 2 | 6 | i | -4
O=C(Nc1nc2ccccc2s1)c1cc(-c2ccccc2)nn1-c1ccccc1 | -13 | 49* | 0 | 10 | i | -45
COc1ccc(N2C(=O)CCC(C(=O)NCc3cccnc3)C2c2ccc(OC)c(OC)c2)cc1 (stereo not drawn) | -24 | 11 | 0 | 0 | i | 200*
COc1ccc(-c2nc(NC(=O)c3n[nH]c(=O)c4ccccc34)sc2C)cc1 | -6 | 44* | 2 | 21 | i | 3
O=C(CCCOc1ccc(Cl)cc1Cl)N/N=C/c1ccccc1 | -13 | 15 | 0 | 0 | i | 51*
CCCc1cc2c(cc1NC(=O)c1ccccc1C)OCO2 | -6 | -2 | 0 | 2 | i | -4
CCCN1C(=O)/C(=C/c2ccc(N3CCOCC3)cc2)NC1=S | -27 | -7 | 0 | -1 | 1.6* | -102
N#C/C(=C\c1cc2ccccc2nc1N1CCCCC1)C(N)=O | -7 | 35* | 2 | 37 | i | -17
O=[N+]([O-])c1ccc2[nH]c3nc4ccccc4nc3c2c1 | -2 | . | . | . | i | 2
CN(C)CC(=O)c1ccc(-c2ccccc2)cc1 | -17 | 0 | 0 | 1 | i | 44*
CCOC(=O)c1ccccc1NC(=O)COC(=O)c1ccc(C)c(S(=O)(=O)N2CCOCC2)c1 | -16 | 7 | 1 | 17 | i | 93*
COc1ccc(-c2nc(C(N)=O)c3[nH]c(=O)n(-c4cccc(Cl)c4)c3n2)cc1OC | -11 | -40 | 1 | 4 | . | 37*
Cc1ccc(-c2nn(C)c(=O)c3ccccc23)cc1CNC(=O)Cn1nc(-c2ccccc2)c2ccccc2c1=O | -17 | -5 | 1 | 3 | . | 41*
O=C1CN(C(=O)Cn2ncc(Cl)c(Cl)c2=O)c2ccccc2N1 | -24 | -30 | 1 | 8 | i | -12
COCCn1c(=O)[nH]c(=O)c2c1nc(-c1ccc(-c3ccc(Cl)cc3[N+](=O)[O-])o1)n2Cc1ccccc1 | 4 | -21 | -1 | -5 | i | -19
COc1ccc(NS(=O)(=O)c2ccc(N3CCOCC3)c(NC(=O)c3cccc(F)c3)c2)cc1 | -23 | -11 | 2 | 25 | i | 50*
CCCCN(CC)C(=O)CSc1nc2c(sc(=S)n2-c2ccc(OCC)cc2)c(=O)[nH]1 | -10 | 47* | 0 | -1 | i | -4
COc1ccc(/C=N/NC(=O)c2nn(-c3ccccc3)c(=O)c3c(N)scc23)cc1 | -3 | -7 | 0 | 0 | i | -4
CCCn1c(O)c(N=Nc2ccc3ccccc3n2)c2ccccc21 | -14 | 5 | 1 | -1 | i | -107
CN(C)c1nc(-c2cccs2)cc(C(F)(F)F)c1C#N | -24 | . | . | . | i | 58*
O=C(Oc1ccc(-c2cnc3ccccc3n2)cc1)c1cc([N+](=O)[O-])ccc1Cl | -13 | -1 | 1 | 21 | i | 35*
CN1CCS/C1=C/C=C1\SC(=S)N(CC(=O)O)C1=O | -10 | -22 | 0 | 0 | ? | -101
Cc1[nH]n(-c2ccccc2)c(=S)c1C=Nc1ccc([N+](=O)[O-])cc1 | -13 | -23 | -8 | -8 | i | 87*
O=C(COC(=O)c1cc(=O)c2ccccc2o1)NC1CCCC1 | -17 | -2 | 1 | 2 | i | 3
CCC1=NN(S(=O)(=O)c2ccc(C)cc2)C(O)(C(F)(F)F)C1 (stereo not drawn) | -21 | 8 | 0 | -1 | i | -4

Screening results (PubChem BioAssay)
